According to ChEMBL document CHEMBL3739301, “Design, synthesis and biological evaluation of tricyclic diterpene derivatives as novel neuroprotective agents against ischemic brain injury” (Eur J Med Chem, 2015):
The source made the active and inactive calls. The rule behind the calls is not given here.

Experiments:
[1] = Neuroprotective activity against glutamate-induced neuronal cell death in Sprague-Dawley rat CGN cells assessed as cell viability at 10 uM preincubated for 24 hrs followed by glutamate challenge measured after 24 hrs by MTT assay (reference value: 40.4%); format: functional; conditions: read-out: Activity
[2] = Neuroprotective activity against glutamate-induced neuronal cell death in Sprague-Dawley rat CGN cells at 10 uM preincubated for 24 hrs followed by glutamate challenge measured after 24 hrs relative to control; format: functional
[3] = Neuroprotective activity against oxygen-glucose deprivation-induced neuronal cell death in Sprague-Dawley rat CGN cells assessed as cell viability at 10 uM preincubated for 24 hrs followed by induction of oxygen-glucose deprivation measured after 24 hrs by MTT assay (reference value: 48.7%); format: functional; conditions: read-out: Activity
[4] = system: neuronal; test: Neuroprotective activity against glutamate-induced neuronal cell death in Sprague-Dawley rat CGN cells assessed as increase in cell viability preincubated for 24 hrs followed by glutamate challenge measured after 24 hrs by MTT assay; format: functional, cell-based
[5] = Neuroprotective activity against oxygen-glucose deprivation-induced neuronal cell death in Sprague-Dawley rat CGN cells assessed as cell viability at 1 uM preincubated for 24 hrs followed by induction of oxygen-glucose deprivation measured after 24 hrs by MTT assay (reference value: 48.7%); format: functional; conditions: read-out: Activity
[6] = Neuroprotective activity against oxygen-glucose deprivation-induced neuronal cell death in Sprague-Dawley rat CGN cells at 10 uM preincubated for 24 hrs followed by induction of oxygen-glucose deprivation measured after 24 hrs relative to control; format: functional
[7] = Neuroprotective activity against nutrient deprivation-induced neuronal cell death in Sprague-Dawley rat CGN cells at 10 uM preincubated for 24 hrs followed by induction of nutrient deprivation measured after 24 hrs relative to control; format: functional
Summary of the method: (§1)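 Primary rat cerebellar granule neurons (8-day-old Sprague-Dawley pups, DIV 6-8) pretreated 24 h with compound (0.1% DMSO final), then deprived of B27 serum substitute for 24 h. MTT viability (0.5 mg/ml, 4 h) read at 570 nm against control = 100%; neuroprotection percentage derived from the basal deprived value; mean ± SD, n = 3.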

[8] = Permeability of the compound at 25 ug/ml after 18 hrs by PAMPA assay; format: ADME; conditions: read-out: permeability
[9] = Cytotoxicity against Sprague-Dawley rat CGN cells at <10 uM after 72 hrs by MTT assay; format: cell-based
Summary of the method: (§2)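 Primary cerebellar granule neurons from 8-day SD rat pups; cytosine arabinoside […] added at 24 h, used at DIV 6–8. Cells exposed to a concentration series for 72 h, 0.1% DMSO final. Viability by MTT (0.5 mg/ml, 4 h, 37 °C); formazan dissolved in DMSO, OD 570 nm. n = 3, mean ± SD.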

[10] = Cytotoxicity against Sprague-Dawley rat CGN cells at 50 to 100 uM after 72 hrs by MTT assay; format: cell-based; summary of the method: as §2
[11] = Neuroprotective activity against glutamate-induced neuronal cell death in Sprague-Dawley rat CGN cells assessed as cell viability at 50 uM preincubated for 24 hrs followed by glutamate challenge measured after 24 hrs by MTT assay (reference value: 40.4%); format: functional; conditions: read-out: Activity
[12] = Neuroprotective activity against glutamate-induced neuronal cell death in Sprague-Dawley rat CGN cells at 50 uM preincubated for 24 hrs followed by glutamate challenge measured after 24 hrs relative to control; format: functional
[13] = Neuroprotective activity against oxygen-glucose deprivation-induced neuronal cell death in Sprague-Dawley rat CGN cells assessed as cell viability at 50 uM preincubated for 24 hrs followed by induction of oxygen-glucose deprivation measured after 24 hrs by MTT assay (reference value: 48.7%); format: functional; conditions: read-out: Activity
[14] = Neuroprotective activity against oxygen-glucose deprivation-induced neuronal cell death in Sprague-Dawley rat CGN cells at 50 uM preincubated for 24 hrs followed by induction of oxygen-glucose deprivation measured after 24 hrs relative to control; format: functional
[15] = system: Rattus norvegicus; test: Anti-ischemic activity in Sprague-Dawley rat transient middle cerebral artery occlusion model assessed as reduction in infarct volume at 3 mg/kg, iv administered for 2 to 6 hrs post middle cerebral artery occlusion measured at 24 hrs by TTC staining-based morphometric analysis; format: organism-based; conditions: in vivo
Summary of the method: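 Male Sprague-Dawley rats (260-280 g), middle cerebral artery occluded 2 h by intraluminal nylon monofilament, then reperfused; body temperature held at 37 C. Drug given iv at 2, 4 and 6 h after ischemia onset (test agent in DMSO, edaravone in saline; vehicle controls). Neurological scoring at 24 h; 2 mm coronal slices stained with 2% TTC 20 min at 37 C, formalin-fixed; infarct volume by morphometry; n = 8-12.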

[16] = system: Rattus norvegicus; test: Anti-ischemic activity in Sprague-Dawley rat transient middle cerebral artery occlusion model assessed as reduction in neurological deficit at 3 mg/kg, iv administered for 2 to 6 hrs post middle cerebral artery occlusion measured at 24 hrs; format: functional, organism-based
Summary of the method: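 Male SD rats (260–280 g); intraluminal nylon suture (~0.26 mm, round tip) occluded MCA for 2 h, then withdrawn for reperfusion, body temperature held at 37 °C. Given iv at 2, 4 and 6 h after ischemia onset; 10 mg/kg in DMSO or 3 mg/kg in saline; DMSO or saline vehicle controls. Neurological score at 24 h after MCAO; n = 8–12, mean ± SD.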

[17] = system: Rattus norvegicus; test: Antioxidant activity in Sprague-Dawley rat transient middle cerebral artery occlusion model assessed as […] in GSH level in ipsilateral cortex at 3 mg/kg, iv measured at 24 hrs post middle cerebral artery occlusion; format: functional, organism-based
Summary of the method: (§3)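 Rat tMCAO: 2 h suture occlusion, then reperfusion. Dosing iv at 2, 4 and 6 h after onset, 10 mg/kg (DMSO) or 3 mg/kg (saline). At 24 h the ipsilateral cortex was lysed in RIPA buffer and protein quantified by BCA. GSH concentration and SOD activity were then measured with commercial kits.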

[18] = system: Rattus norvegicus; test: Antioxidant activity in Sprague-Dawley rat transient middle cerebral artery occlusion model assessed as […] in SOD level in ipsilateral cortex at 3 mg/kg, iv measured at 24 hrs post middle cerebral artery occlusion; format: functional, organism-based; summary of the method: as §3
[19] = Neuroprotective activity in Sprague-Dawley rat CGN cells assessed as upregulation of HO-1 expression after 24 hrs by Western blot analysis; format: functional, cell-based
Summary of the method: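 Primary granule neurons treated with a concentration series for 24 h, lysed in RIPA buffer, protein by BCA. Separated on 15% SDS-PAGE, transferred to PVDF, blocked in 5% BSA. Primary antibody overnight at 4 °C, secondary 30 min at room temperature; chemiluminescent detection. HO-1 quantified by densitometry normalized to β-actin. n = 3, mean ± SD.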

[20] = system: neuronal; test: Neuroprotective activity against glutamate-induced neuronal cell death in Sprague-Dawley rat CGN cells assessed as increase in SOD level at 10 uM preincubated for 24 hrs followed by glutamate challenge measured after 24 hrs; format: functional, cell-based
[21] = system: neuronal; test: Neuroprotective activity against glutamate-induced neuronal cell death in Sprague-Dawley rat CGN cells assessed as increase in GSH level at 10 uM preincubated for 24 hrs followed by glutamate challenge measured after 24 hrs; format: functional, cell-based
Summary of the method: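 Granule neurons pretreated 24 h with […] compound, then […] for 24 h. Lysed in buffer containing protease inhibitor cocktail; protein determined by BCA. SOD activity and GSH level measured with commercial kits. n = 3, mean ± SD.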

[22] = Neuroprotective activity against nutrient deprivation-induced neuronal cell death in Sprague-Dawley rat CGN cells assessed as cell viability at […] preincubated for 24 hrs followed by induction of nutrient deprivation measured after 24 hrs by MTT assay (reference value: 44.1%); format: functional; conditions: read-out: Activity
Summary of the method: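 Cerebellar granule neurons pretreated 24 h with 1 or […] compound (0.1% DMSO), then kept without B27 supplement for 24 h. Viability by MTT (0.5 mg/ml, 4 h, OD 570 nm) against non-deprived control (100%); neuroprotection % from basal value. n = 3, mean ± SD.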

[23] = Neuroprotective activity against nutrient deprivation-induced neuronal cell death in Sprague-Dawley rat CGN cells at […] preincubated for 24 hrs followed by induction of nutrient deprivation measured after 24 hrs relative to control; format: functional; summary of the method: as §1

COc1cc2c(cc1C(=O)C(C)C)CC[C@H]1C(C)(C)[C@@H](O)CC[C@]21C
viability at 10 µM [1]: 38.8%

COc1cc2c(cc1CO)CC[C@H]1C(C)(C)[C@@H](O)CC[C@]21C
viability at 10 µM [1]: 64.4%
Activity [2]: 40.3%

COc1cc2c(cc1C(=O)N(C)C)CC[C@H]1C(C)(C)[C@@H](O)CC[C@]21C
viability at 10 µM [1]: 70.7%
Activity [2]: 50.8%

CCNC(=O)c1cc2c(cc1OC)[C@@]1(C)CC[C@H](O)C(C)(C)[C@@H]1CC2
viability at 10 µM [1]: 78.2%
Activity [2]: 63.4%

COc1cc2c(cc1C(C)=O)CC[C@H]1C(C)(C)[C@@H](OC(=O)C(F)(F)F)CC[C@]21C
viability at 10 µM [1]: 81%
viability at 10 µM [3]: 60.5%
Activity [2]: 68.1%
Activity [4]: Dose-dependent effect
viability at 1 µM [5]: 48.2%
Activity [6]: 23%
Activity [7]: 5%
Papp at 18 h, 25 ug/ml [8]: 7.31 ×10⁻⁶ cm/s
Activity [9]: Non-toxic

COC(=O)c1cc2c(cc1OC)[C@@]1(C)CC[C@H](O)C(C)(C)[C@@H]1CC2
viability at 10 µM [1]: 72.4%
viability at 10 µM [3]: 68.4%
Activity [2]: 53.7%
Activity [4]: Dose-dependent effect
viability at 1 µM [5]: 43.9%
Activity [6]: 38.4%
Activity [7]: 13.6%
Activity [9]: Non-toxic

C#CCNC(=O)c1cc2c(cc1OC)[C@@]1(C)CC[C@H](O)C(C)(C)[C@@H]1CC2
viability at 10 µM [1]: 81.7%
viability at 10 µM [3]: 67.8%
Activity [2]: 69.3%
Activity [4]: Dose-dependent effect
viability at 1 µM [5]: 59.7%
Activity [6]: 37.2%
Activity [7]: 17%
Activity [9]: Non-toxic
Activity [10]: Toxic

CCOC(=O)c1cc2c(cc1OC)[C@@]1(C)CC[C@H](O)C(C)(C)[C@@H]1CC2
viability at 10 µM [1]: 73.1%
Activity [2]: 54.9%

COc1cc2c(cc1C(C)=O)CC[C@H]1C(C)(C)C(=O)CC[C@]21C
viability at 10 µM [1]: 69.7%
Activity [2]: 49.2%

COCCC(=O)c1cc2c(cc1OC)[C@@]1(C)CC[C@H](O)C(C)(C)[C@@H]1CC2
viability at 10 µM [1]: 71.5%
Activity [2]: 52.2%

CCCCOC(=O)c1cc2c(cc1OC)[C@@]1(C)CC[C@H](O)C(C)(C)[C@@H]1CC2
viability at 10 µM [1]: 71%
Activity [2]: 51.3%

COc1cc2c(cc1C(=O)O)CC[C@H]1C(C)(C)[C@@H](O)CC[C@]21C
viability at 10 µM [1]: 54%
Activity [2]: 22.8%

CC1=NN(c2ccccc2)C(=O)C1 [EDARAVONE]
viability at 50 µM [11]: 86.7%
Activity [12]: 77.7%
viability at 50 µM [13]: 85.8%
Activity [14]: 72.3%
Activity [15]: Active
Activity [16]: Active
Activity [17]: Active
Activity [18]: Active

CC(=O)c1cc2c(cc1O)[C@@]1(C)CC[C@H](O)C(C)(C)[C@@H]1CC2
viability at 10 µM [1]: 77.1%
Activity [2]: 61.6%

CNC(=O)c1cc2c(cc1OC)[C@@]1(C)CC[C@H](O)C(C)(C)[C@@H]1CC2
viability at 10 µM [1]: 77.3%
Activity [2]: 61.9%

COc1cc2c(cc1C(C)=O)CC[C@H]1C(C)(C)[C@@H](OC(C)=O)CC[C@]21C
viability at 10 µM [1]: 80.4%
viability at 10 µM [3]: 60%
Activity [2]: 67.1%
Activity [4]: Dose-dependent effect
viability at 1 µM [5]: 50%
Activity [6]: 22%
Activity [7]: 6%
Activity [9]: Non-toxic
Activity [10]: Toxic

CCC(=O)c1cc2c(cc1OC)[C@@]1(C)CC[C@H](O)C(C)(C)[C@@H]1CC2
viability at 10 µM [1]: 63.2%
Activity [2]: 38.3%

CCCCCCCC(=O)c1cc2c(cc1OC)[C@@]1(C)CC[C@H](O)C(C)(C)[C@@H]1CC2
viability at 10 µM [1]: 40.5%

COc1cc2c(cc1C(=O)NCC(=O)O)CC[C@H]1C(C)(C)[C@@H](O)CC[C@]21C
viability at 10 µM [1]: 57.1%
Activity [2]: 28%

COc1cc2c(cc1C(=O)N1CCCCC1)CC[C@H]1C(C)(C)[C@@H](O)CC[C@]21C
viability at 10 µM [1]: 79.1%
Activity [2]: 64.9%

COc1cc2c(cc1C(C)=O)CC[C@H]1C(C)(C)[C@@H](O)CC[C@]21C
viability at 10 µM [1]: 85.2%
viability at 10 µM [3]: 74.5%
Activity [2]: 75.2%
Activity [4]: Dose-dependent effect
viability at 1 µM [5]: 51.1%
Activity [6]: 50.3%
Activity [7]: 19.5%
Activity [19]: Dose-dependent effect
Activity [20]: Active
Activity [21]: Active
Activity [9]: Non-toxic
Activity [10]: Toxic

CC(=O)N[C@@H](CS)C(=O)O [ACETYLCYSTEINE]
viability [22]: 53.7%
Activity [23]: 17.2%
